From PMC4291291 (European journal of medicinal chemistry, 2014)
≈ marks a conversion by molar mass, not a printed value.

How the values were obtained:
[1] = tested on: bioactivity of mevalonate; details: 200 μM concentration; cited from earlier work
[2] = Stability in human plasma at 37 °C; type: in vitro ADME
[3] = Enantiomeric ratio during incubation with human plasma; type: in vitro ADME; details: Chiral Cel OD-H
Method in brief: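 Test compound (100 mM acetonitrile stock) added to human plasma, which was diluted with distilled water and pre-warmed 5 min, then incubated at 37 °C. At t1/4 and t1/2, portions were quenched with acetonitrile and run on HPLC with a Chiral Cel OD-H column; LC/MS also used. Ratio taken from each enantiomer's peak integration.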

Stability in PBS buffer = type: physicochemical; details: pH 7.4
Method in brief: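 Test compound (10 mM acetonitrile stock, diluted 1:10) incubated in PBS pH 7.4 at 37 °C. Aliquots were taken at various times and injected directly onto HPLC with UV detection; run twice per compound. t1/2 = ln(2)/b, where b is the slope of ln(remaining parent fraction) versus time (one-phase decay).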

[4] = tested on: Streptococcus pneumoniae strain TIGR4; assay: Minimal inhibitory concentration; type: cell-based
[5] = tested on: Streptococcus pyogenes (GAS 5448); assay: MIC against additional organisms; type: cell-based
[6] = tested on: Streptococcus agalactiae (GBS COH1); assay: MIC against additional organisms; type: cell-based
[7] = tested on: Staphylococcus aureus (TCH1516); assay: MIC against additional organisms; type: cell-based
[8] = tested on: vancomycin resistant Enterococcus (VRE); assay: MIC against additional organisms; type: cell-based
E. coli K12 = assay: MIC against additional organisms; type: cell-based
RAW murine macrophages = assay: General cytotoxicity by lactate dehydrogenase; type: cell-based; details: concentrations up to 1.6 mM, 24 h
[9] = tested on: HaCaT human keratinocytes; assay: General cytotoxicity by lactate dehydrogenase; type: cell-based; details: concentrations up to 1.6 mM, 24 h
[10] = Stability of ester promoiety in deuterated PBS buffer; type: physicochemical
Method in brief: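 Deuterated PBS pH 7.4 in D2O (NaCl 137 mM, KCl 2.7 mM, Na2HPO4 10.1 mM, KH2PO4 1.8 mM). Test compound (1.0 mg, 4 μmol) dissolved in 800 μL of this buffer in an NMR tube and held at 37 °C. 1H NMR taken at 30 min, 1 h, 4 h, 24 h and 48 h. Decomposition judged from the integration ratio of impurity to parent signals.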

human MK = details: at concentrations that effectively inhibit the S. pneumoniae system; cited from earlier work
[11] = Stability of prospective decomposition intermediates of 23 in PBS buffer; type: physicochemical
[12] = t1/2 (min) of carbonate analogues in human plasma, footnote a: hydrolysis occurred only at carbonate promoieties
[13] = Streptococcus pneumoniae, TIGR4, 24 h
[14] = t1/2 (min) of benzyl amide and ester analogues in human plasma, footnote a: hydrolysis occurred only at the acetyl promoiety

Molecule: 6-fluoromevalonate
- block of the related bioactivity of mevalonate [1]: completely blocks

Molecule: CC1(CC(=O)Oc2ccccc2)CCOC(=O)O1 (stereo not shown) [9a, Phenyl 2-(4-methyl-2-oxo-1,3-dioxan-4-yl)acetate]
- half-life at 4 mM [2, 12]: < 0.05 h

Molecule: CC1(CC(=O)Oc2ccc(F)cc2)CCOC(=O)O1 (stereo not shown) [9b, 4-Fluorophenyl 2-(4-methyl-2-oxo-1,3-dioxan-4-yl)acetate]
- half-life at 4 mM [2, 12]: < 0.05 h

Molecule: CC1(CC(=O)Nc2ccccc2)CCOC(=O)O1 (stereo not shown) [10a, 2-(4-Methyl-2-oxo-1,3-dioxan-4-yl)-N-phenylacetamide]
- half-life at 4 mM [2, 12]: < 0.05 h

Molecule: CC1(CC(=O)NCc2ccccc2)CCOC(=O)O1 (stereo not shown) [10b, N-Benzyl-2-(4-methyl-2-oxo-1,3-dioxan-4-yl)acetamide]
- half-life at 4 mM [2, 12]: 0.133 h
- integration ratio of each enantiomer ([3]; at 4 min): 48/52
- integration ratio of each enantiomer ([3]; at 8 min): 46/54

Molecule: CC1(CC(=O)NCc2ccc(F)cc2)CCOC(=O)O1 (stereo not shown) [10c, N-(4-Fluorobenzyl)-2-(4-methyl-2-oxo-1,3-dioxan-4-yl)acetamide]
- half-life at 4 mM [2, 12]: 0.133 h

Molecule: O=C(CC1(CF)CCOC(=O)O1)OCc1ccc(F)cc1 (stereo not shown) [18a, 4-Fluorobenzyl 2-(4-(fluoromethyl)-2-oxo-1,3-dioxan-4-yl)acetate]
- half-life (Stability in PBS buffer): 26 h
- antibacterial activity against S. pneumoniae (in words) ([4]; S. pneumoniae, THB medium): generally inactive
- MIC [4, 13]: > 1600 µM

Molecule: O=C(CC1(CF)CCOC(=O)O1)OCc1ccc(F)cc1F (stereo not shown) [18b, 2,4-Difluorobenzyl 2-(4-(fluoromethyl)-2-oxo-1,3-dioxan-4-yl)acetate]
- half-life (Stability in PBS buffer): 22 h

Molecule: O=C(CC1(C(F)(F)F)CCOC(=O)O1)OCc1ccc(F)cc1 (stereo not shown) [25a, 4-Fluorobenzyl 2-(2-oxo-4-(trifluoromethyl)-1,3-dioxan-4-yl)acetate]
- half-life (Stability in PBS buffer): 6 h
- antibacterial activity against S. pneumoniae (in words) ([4]; S. pneumoniae, THB medium): marginally active
- MIC [4, 13]: 1600 µM (≈ 538 µg/mL)
- MIC ([5]; Streptococcus pyogenes): > 1600 µM
- MIC ([6]; Streptococcus agalactiae): > 1600 µM
- MIC ([7]; Staphylococcus aureus): > 1600 µM
- MIC ([8]; Enterococcus, VRE): > 1600 µM
- MIC (E. coli K12; Escherichia coli, K12): > 1600 µM
- general cytotoxicity (LDH release vs media alone) (RAW murine macrophages): No evidence of general cytotoxicity
- general cytotoxicity (LDH release vs media alone) [9]: No evidence of general cytotoxicity

Molecule: O=C(CC1(C(F)(F)F)CCOC(=O)O1)OCc1ccc(F)cc1F (stereo not shown) [25b, 2,4-Difluorobenzyl 2-(2-oxo-4-(trifluoromethyl)-1,3-dioxan-4-yl)acetate]
- half-life (Stability in PBS buffer): 5 h

Molecule: O=C(CC1(C(F)(F)F)CCOC(c2ccccc2)O1)NCc1ccccc1 (stereo not shown) [32b, N-Benzyl-2-(2-phenyl-4-(trifluoromethyl)-1,3-dioxan-4-yl)acetamide]
- antibacterial activity against S. pneumoniae (in words) ([4]; S. pneumoniae, THB medium): lack activity
- MIC [4, 13]: > 1600 µM

Molecule: CC(=O)OCCC(O)(CF)CC(=O)NCc1ccccc1 (stereo not shown) [38a, 5-(Benzylamino)-3-(fluoromethyl)-3-hydroxy-5-oxopentyl acetate]
- half-life at 4 mM [2, 14]: 0.333 to 0.5 h
- MIC [4, 13]: > 1600 µM

Molecule: COC(=O)CC(O)(CF)CCOC(C)=O (stereo not shown) [38b, Methyl 5-acetoxy-3-(fluoromethyl)-3-hydroxypentanoate]
- MIC [4, 13]: > 1600 µM

Molecule: CCOC(=O)CC(O)(CF)CCOC(C)=O (stereo not shown) [38c, Ethyl 5-acetoxy-3-(fluoromethyl)-3-hydroxypentanoate]
- decomposition after 48 h ([10]; deuterated PBS buffer pH 7.4, 37 °C, 48 h, 1H NMR integration ratio): less than 5%
- half-life ([10]; deuterated PBS buffer, pH 7.4): > 48 h
- MIC [4, 13]: > 1600 µM

Molecule: C[C@@](O)(CCOP(=O)(O)OP(=O)(O)O)CC(=O)O [DPM, 5-diphosphomevalonate]
- inhibition of human MK (human MK): not inhibited

Molecule: CC1(CC(=O)OCc2ccccc2)CCOC(=O)O1 (stereo not shown) [compound 4, Benzyl 2-(4-methyl-2-oxo-1,3-dioxan-4-yl)acetate]
- half-life (Stability in PBS buffer): > 48 h
- half-life at 4 mM [2, 12]: 0.0667 h
- integration ratio of each enantiomer ([3]; at 2 min): 35/65
- integration ratio of each enantiomer ([3]; at 4 min): 41/59

Molecule: O=C(CC1(CF)CCOC(=O)O1)OCc1ccccc1 (stereo not shown) [compound 16, Benzyl 2-(4-(fluoromethyl)-2-oxo-1,3-dioxan-4-yl)acetate]
- half-life (Stability in PBS buffer): 25 h
- antibacterial activity against S. pneumoniae (in words) ([4]; S. pneumoniae, THB medium): generally inactive
- MIC [4, 13]: > 1600 µM

Molecule: O=C(CC1(C(F)(F)F)CCOC(=O)O1)OCc1ccccc1 (stereo not shown) [compound 23, Benzyl 2-(2-oxo-4-(trifluoromethyl)-1,3-dioxan-4-yl)acetate]
- half-life (Stability in PBS buffer): 5 h

Molecule: O=C1CC(O)(C(F)(F)F)CCO1 (stereo not shown) [compound 26, 4-Hydroxy-4-(trifluoromethyl)tetrahydro-2H-pyran-2-one]
- half-life [11]: ~1 min
- MIC ([4]; Streptococcus pneumoniae, TIGR4): 800 µM (≈ 147 µg/mL)
- MIC [4, 13]: 800 µM (≈ 147 µg/mL)
- MIC ([5]; Streptococcus pyogenes): 200 µM (≈ 36.8 µg/mL)
- MIC ([6]; Streptococcus agalactiae): 800 µM (≈ 147 µg/mL)
- MIC ([7]; Staphylococcus aureus): > 1600 µM
- MIC ([8]; Enterococcus, VRE): > 1600 µM
- MIC (E. coli K12; Escherichia coli, K12): > 1600 µM
- general cytotoxicity (LDH release vs media alone) (RAW murine macrophages): No evidence of general cytotoxicity
- general cytotoxicity (LDH release vs media alone) [9]: No evidence of general cytotoxicity

Molecule: O=C1CC(O)(CF)CCO1 (stereo not shown) [compound 28, 6-fluoromevalolactone]
- potency relative to 6,6,6-trifluoromevalolactone (26) ([4]; S. pneumoniae MIC ratio): 4 fold
- MIC ([4]; S. pneumoniae, THB media): 200 µM (≈ 29.6 µg/mL)
- MIC ([4]; S. pneumoniae, THB medium, 24 h, 37 °C, lowest drug concentration that reduced growth by 80% or more): 200 µM (≈ 29.6 µg/mL)
- MIC ([5]; Streptococcus pyogenes (GAS 5448)): > 1600 µM
- MIC ([6]; Streptococcus agalactiae (GBS COH1)): > 1600 µM
- MIC ([7]; Staphylococcus aureus (TCH1516)): > 1600 µM
- MIC ([8]; vancomycin resistant Enterococcus (VRE)): > 1600 µM
- MIC (E. coli K12; E. coli K12): > 1600 µM

Molecule: CC(O)(CCO)CC(=O)NCc1c(F)c(F)c(F)c(F)c1F (stereo not shown) [compound 34, 3,5-Dihydroxy-3-methyl-N-((perfluorophenyl)methyl)pentanamide]
- half-life ([2]; half-life in human plasma): > 2 h

Molecule: CC(=O)OCCC(C)(O)CC(=O)NCc1c(F)c(F)c(F)c(F)c1F (stereo not shown) [compound 35, 3-Hydroxy-3-methyl-5-oxo-5-(((perfluorophenyl)methyl)amino)pentyl acetate]
- half-life at 4 mM [2, 14]: 0.333 to 0.5 h

Molecule: CC1(C)S[C@@H]2[C@H](NC(=O)Cc3ccccc3)C(=O)N2[C@H]1C(=O)O [penicillin G, reference compound]
- MIC ([5]; Streptococcus pyogenes): < 12.5 µM
- MIC ([6]; Streptococcus agalactiae): < 12.5 µM
- MIC ([7]; Staphylococcus aureus): < 12.5 µM
- MIC ([8]; Enterococcus, VRE): < 12.5 µM
- MIC (E. coli K12; Escherichia coli, K12): < 12.5 µM

Molecule: CN[C@H](CC(C)C)C(=O)N[C@H]1C(=O)N[C@@H](CC(N)=O)C(=O)N[C@H]2C(=O)N[C@H]3C(=O)N[C@H](C(=O)N[C@H](C(=O)O)c4cc(O)cc(O)c4-c4cc3ccc4O)[C@H](O)c3ccc(c(Cl)c3)Oc3cc2cc(c3O[C@@H]2O[C@H](CO)[C@@H](O)[C@H](O)[C@H]2O[C@H]2C[C@](C)(N)[C@H](O)[C@H](C)O2)Oc2ccc(cc2Cl)[C@H]1O [vancomycin, reference compound]
- MIC ([5]; Streptococcus pyogenes): < 12.5 µM
- MIC ([6]; Streptococcus agalactiae): < 12.5 µM
- MIC ([7]; Staphylococcus aureus): < 12.5 µM
- MIC ([8]; Enterococcus, VRE): < 12.5 µM
- MIC (E. coli K12; Escherichia coli, K12): < 12.5 µM
